Source: ChEMBL document CHEMBL4689842, “EUbOPEN Chemogenomics Library wave 1” (2021)

Test system: HEK-293T
Test: Multiplex assay against HEK293T;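 for Population Tubulin-Different-Phenotype (%): share of the cells with healthy nuclei that show this phenotype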
Type: toxicity, cell-based
Settings: human
Outline: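 Live cells carried four stains from seeding: Hoechst33342, BioTracker Green Microtubule Cytoskeleton Dye, MitoTracker Red and Annexin V Alexa Fluor 680. They were imaged on a CQ1 microscope at 37°C and 5% CO2 after compound addition. Using CellPathfinder machine-learning gating, cells were split into Hoechst high-intensity objects or normal cells, normal cells into healthy, pyknosed or fragmented nuclei, and pyknosed cells into mitotic or apoptotic; tubulin, mitochondrial-mass and membrane-permeability phenotypes are per cents of healthy-nucleus cells.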

[1] = 12 h, 1 µM, compound concentration 1 uM, replicate 1
[2] = 12 h, 1 µM, compound concentration 1 uM, replicate 2
[3] = 12 h, 10 µM, compound concentration 10 uM, replicate 1
[4] = 12 h, 10 µM, compound concentration 10 uM, replicate 2
[5] = 24 h, 1 µM, compound concentration 1 uM, replicate 1
[6] = 24 h, 1 µM, compound concentration 1 uM, replicate 2
[7] = 24 h, 10 µM, compound concentration 10 uM, replicate 1
[8] = 24 h, 10 µM, compound concentration 10 uM, replicate 2
[9] = 48 h, 1 µM, compound concentration 1 uM, replicate 1
[10] = 48 h, 1 µM, compound concentration 1 uM, replicate 2
[11] = 48 h, 10 µM, compound concentration 10 uM, replicate 1
[12] = 48 h, 10 µM, compound concentration 10 uM, replicate 2

## CCCCN(CC)c1nc(C)nc2c1c(C)cn2-c1c(C)cc(C)cc1C.Cl
[1]
  Population Apoptotic (%): 49%
  Population Fragmented Nuclei (%): 15%
  Population Healthy Nuclei (%): 45%
  Population Hoechst High Intensity Objects (%): 16%
  Population Membrane Permeable-Phenotype (%): 5%
  Population Mitochondria Different-Phenotype (%): 79%
  Population Mitotic Cells (%): 50%
  Population Normal (%): 83%
  Population Pyknosed Nuclei (%): 39%
  Population Tubulin-Different-Phenotype (%): 32%
  Total Cell Count: 241
[2]
  Population Apoptotic (%): 11%
  Population Fragmented Nuclei (%): 5%
  Population Healthy Nuclei (%): 43%
  Population Hoechst High Intensity Objects (%): 1%
  Population Membrane Permeable-Phenotype (%): 6%
  Population Mitochondria Different-Phenotype (%): 11%
  Population Mitotic Cells (%): 88%
  Population Normal (%): 98%
  Population Pyknosed Nuclei (%): 51%
  Population Tubulin-Different-Phenotype (%): 17%
  Total Cell Count: 240
[3]
  Population Apoptotic (%): 59%
  Population Fragmented Nuclei (%): 13%
  Population Hoechst High Intensity Objects (%): 8%
  Population Membrane Permeable-Phenotype (%): 1%
  Population Mitochondria Different-Phenotype (%): 95%
  Population Mitotic Cells (%): 40%
  Population Normal (%): 91%
  Population Pyknosed Nuclei (%): 49%
  Population Tubulin-Different-Phenotype (%): 75%
  Total Cell Count: 236
[4]
  Population Apoptotic (%): 27%
  Population Fragmented Nuclei (%): 7%
  Population Healthy Nuclei (%): 37%
  Population Hoechst High Intensity Objects (%): 7%
  Population Membrane Permeable-Phenotype (%): 6%
  Population Mitochondria Different-Phenotype (%): 68%
  Population Mitotic Cells (%): 72%
  Population Normal (%): 92%
  Population Pyknosed Nuclei (%): 54%
  Population Tubulin-Different-Phenotype (%): 60%
  Total Cell Count: 211
[5]
  Population Apoptotic (%): 48%
  Population Fragmented Nuclei (%): 16%
  Population Healthy Nuclei (%): 41%
  Population Hoechst High Intensity Objects (%): 13%
  Population Membrane Permeable-Phenotype (%): 4%
  Population Mitochondria Different-Phenotype (%): 61%
  Population Mitotic Cells (%): 51%
  Population Normal (%): 86%
  Population Pyknosed Nuclei (%): 42%
  Population Tubulin-Different-Phenotype (%): 36%
  Total Cell Count: 247
[6]
  Population Apoptotic (%): 15%
  Population Fragmented Nuclei (%): 4%
  Population Healthy Nuclei (%): 61%
  Population Hoechst High Intensity Objects (%): 1%
  Population Membrane Permeable-Phenotype (%): 9%
  Population Mitochondria Different-Phenotype (%): 13%
  Population Mitotic Cells (%): 84%
  Population Normal (%): 98%
  Population Pyknosed Nuclei (%): 33%
  Population Tubulin-Different-Phenotype (%): 21%
  Total Cell Count: 308
[7]
  Population Apoptotic (%): 64%
  Population Fragmented Nuclei (%): 10%
  Population Hoechst High Intensity Objects (%): 9%
  Population Membrane Permeable-Phenotype (%): 1%
  Population Mitochondria Different-Phenotype (%): 95%
  Population Mitotic Cells (%): 35%
  Population Normal (%): 90%
  Population Pyknosed Nuclei (%): 37%
  Population Tubulin-Different-Phenotype (%): 89%
[8]
  Population Apoptotic (%): 29%
  Population Fragmented Nuclei (%): 4%
  Population Healthy Nuclei (%): 51%
  Population Hoechst High Intensity Objects (%): 6%
  Population Membrane Permeable-Phenotype (%): 4%
  Population Mitochondria Different-Phenotype (%): 73%
  Population Mitotic Cells (%): 70%
  Population Normal (%): 93%
  Population Pyknosed Nuclei (%): 44%
  Population Tubulin-Different-Phenotype (%): 81%
  Total Cell Count: 231
[9]
  Population Apoptotic (%): 43%
  Population Fragmented Nuclei (%): 20%
  Population Healthy Nuclei (%): 46%
  Population Hoechst High Intensity Objects (%): 12%
  Population Membrane Permeable-Phenotype (%): 2%
  Population Mitochondria Different-Phenotype (%): 26%
  Population Mitotic Cells (%): 56%
  Population Normal (%): 87%
  Population Pyknosed Nuclei (%): 32%
  Population Tubulin-Different-Phenotype (%): 22%
  Total Cell Count: 315
[10]
  Population Apoptotic (%): 15%
  Population Fragmented Nuclei (%): 7%
  Population Healthy Nuclei (%): 82%
  Population Hoechst High Intensity Objects (%): 3%
  Population Membrane Permeable-Phenotype (%): 4%
  Population Mitochondria Different-Phenotype (%): 8%
  Population Mitotic Cells (%): 84%
  Population Normal (%): 96%
  Population Pyknosed Nuclei (%): 10%
  Population Tubulin-Different-Phenotype (%): 17%
  Total Cell Count: 539
[11]
  Population Apoptotic (%): 49%
  Population Fragmented Nuclei (%): 13%
  Population Healthy Nuclei (%): 67%
  Population Hoechst High Intensity Objects (%): 9%
  Population Membrane Permeable-Phenotype (%): 3%
  Population Mitochondria Different-Phenotype (%): 74%
  Population Mitotic Cells (%): 50%
  Population Normal (%): 90%
  Population Pyknosed Nuclei (%): 19%
  Population Tubulin-Different-Phenotype (%): 70%
  Total Cell Count: 365
[12]
  Population Apoptotic (%): 36%
  Population Fragmented Nuclei (%): 7%
  Population Healthy Nuclei (%): 74%
  Population Hoechst High Intensity Objects (%): 2%
  Population Membrane Permeable-Phenotype (%): 0%
  Population Mitochondria Different-Phenotype (%): 54%
  Population Mitotic Cells (%): 63%
  Population Normal (%): 97%
  Population Pyknosed Nuclei (%): 18%
  Population Tubulin-Different-Phenotype (%): 67%
  Total Cell Count: 337
